Activity and ED50 data for six compounds are collected here from ChEMBL document CHEMBL1143314, “Bone selective effect of an estradiol conjugate with a novel tetracycline-derived bone-targeting agent” (2009).

Active and inactive are the calls of the source. The rule behind the calls is not given here.

Assay [1] concerns Hydroxyapatite. Kind of assay: Binding affinity to bone mineral hydroxyapatite assessed as binding index. The method in brief:
(§1)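 Analyte 10^-5 M final in 50 mM Tris–HCl pH 7.4, 1% DMSO (from 10^-3 M DMSO stock), mixed by inversion 4 min with HA slurry (0.5 g/100 mL) or buffer alone, centrifuged 12,000g 3 min. Supernatant UV-vis scanned 220–520 nm; concentration at λmax by Beer–Lambert; fraction adsorbed calculated. Tetracycline reference set to index 100.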

Assay [2] has as its system Hydroxyapatite. Kind of assay: Binding affinity to bone mineral hydroxyapatite. Put shortly: as §1
For assay [3], the system named is Hydroxyapatite. Kind of assay: Binding affinity to bone mineral hydroxyapatite relative to tetracyclin. Put shortly: as §1
Assay [4] deals with Rattus norvegicus. The experiment in a line: Antibone resorptive activity in sc dosed Sprague-Dawley rat assessed as inhibition of bilaterally ovariectomization-induced decrease in body weight normalized uterine mass administered 4 days after sugery at three times per week schedule for 6 weeks. The class given is functional. The method in brief: (§2)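 Three-month-old female Sprague–Dawley rats, bilaterally ovariectomized or sham-operated, given vehicle or drug s.c. three times weekly from 4 days post-surgery for 6 weeks. Excised femur and uterus weighed, normalized to body mass. Percent effect = (treatment − OVX control)/(sham − OVX control); n = 6–10 per group; mean SEM; ED50 from dose–response curves.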

For assay [5], the system named is Rattus norvegicus. Kind of assay: Antibone resorptive activity in sc dosed Sprague-Dawley rat assessed as inhibition of bilaterally ovariectomization-induced decrease in body weight normalized femoral mass administered 4 days after sugery at three times per week schedule for 6 weeks. The class given is functional. The method in brief: as §2

For `CN(C)[C@@H]1C(O)=C(C(N)=O)C(=O)[C@@]2(O)C(O)=C3C(=O)c4c(O)cccc4[C@@](C)(O)[C@H]3C[C@@H]12`, the Activity with Hydroxyapatite [1] came out at 100. Regarding `NC(=O)c1c(O)cccc1O`, the result in the assay on Hydroxyapatite [2] was inactive. Consider `NC(=O)c1c(O)ccc(N)c1O`, for which the Activity in the assay with Hydroxyapatite [3] turned out to be 50%. One may read the ED50 as the dose at which the effect has come halfway, by size or by number of responders. Regarding `C[C@]12CC[C@@H]3c4ccc(O)cc4CC[C@H]3[C@@H]1CC[C@@H]2O` [ESTRADIOL], the ED50 in the assay with Rattus norvegicus [4] was determined as 0.009 µmol/kg. Besides, in the assay with Rattus norvegicus [5], the Activity entry was “Dose-dependent effect” and the ED50 amounted to 0.01 µmol/kg. As for `O=C(O)c1c(O)cccc1O`, the result with Hydroxyapatite [2] was inactive. Still for that read-out and setting: in the case of `NC(=O)C1C(=O)CCCC1=O` it was “inactive”.
